# Only some compounds are listed: those with a hit (about 2.5% of all), similar ones and a draw of the others.
# eLon inh – inhibitors of E. coli Lon protease | purified E. coli Lon protease, fluorescence polarization | 360,000 tested, 0.42% active | AID 602123 | inhibition, % at 7.94 µM | P0A9M0; in the data active = inhibition above about 13%, passing the limit was not always enough
# PAD4 inh – blocks human protein arginine deiminase 4. Q9UM07. recombinant PAD4, RCA probe fluorescence polarization. 330,000 tested, 0.41% active. inhibition, % at 6.36 µM. AID 485272;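 active = percent inhibition above a cutoff equal to the mean of all tested compounds plus 3 SD, cut at about 15% in these data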
# GSTO1 inh – counter-screen for RBBP9 inhibitors: inhibitors of human GSTO1. 300,000 tested, 1.1% active. P78417. recombinant GSTO1, activity-based probe fluorescence polarization. AID 1974. inhibition, % at 5.96 µM;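 active = inhibition above the campaign mean inhibition plus 3 SD, cut at about 35% in these data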
# Target sequence (P78417 whole entry, looked up): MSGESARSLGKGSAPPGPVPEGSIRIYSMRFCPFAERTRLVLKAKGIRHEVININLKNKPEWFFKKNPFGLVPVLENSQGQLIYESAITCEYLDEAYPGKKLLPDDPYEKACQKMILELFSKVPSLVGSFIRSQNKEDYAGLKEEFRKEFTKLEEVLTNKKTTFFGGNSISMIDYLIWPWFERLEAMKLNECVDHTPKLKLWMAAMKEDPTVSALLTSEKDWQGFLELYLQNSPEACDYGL
# TDP2 absorb – TDP2 (human) inhibition, absorbance primary screen | O95551 | recombinant TDP2, T5PNP hydrolysis, p-nitrophenol absorbance 415 nm | inhibition, % at 12.8 µM | 370,000 tested, 0.34% active;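 active = inhibition above the mean of all tested compounds plus 3 SD, set per campaign, cut at about 25% in these data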
# Target sequence (O95551 whole entry, looked up): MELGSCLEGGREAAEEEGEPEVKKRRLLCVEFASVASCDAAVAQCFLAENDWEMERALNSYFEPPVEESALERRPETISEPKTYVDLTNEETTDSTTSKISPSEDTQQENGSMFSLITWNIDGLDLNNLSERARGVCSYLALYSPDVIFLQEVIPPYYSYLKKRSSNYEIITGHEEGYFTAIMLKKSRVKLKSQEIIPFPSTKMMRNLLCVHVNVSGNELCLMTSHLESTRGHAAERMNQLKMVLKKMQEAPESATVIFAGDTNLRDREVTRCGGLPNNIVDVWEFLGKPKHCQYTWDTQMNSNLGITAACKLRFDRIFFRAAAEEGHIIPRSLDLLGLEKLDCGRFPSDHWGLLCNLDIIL
#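 System: recombinant human TDP2 / Amount: 120 nM TDP2 per well / Also added: 5 mM T5PNP chromogenic substrate / Doses: 12.8 µM single point, 1% DMSO / Incubation: 2 h at 37 °C / Detection: p-Nitrophenol epi absorbance / Evaluation: % inhibition relative to enzyme-containing and enzyme-free wells / Repeats: singlicate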
# PRMT1 FP inh – inhibitors of human PRMT1 | recombinant PRMT1, activity-based probe fluorescence polarization | Q99873 | inhibition, % at 2.79 µM | 370,000 tested, 1.3% active;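 active = inhibition above about 21% made by adding two undisclosed values, limit read from the data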
# PRMT1 inh conf – PRMT1 (human) inhibition, FP confirmation; 3,300 tested, 42% active; shares compounds with PRMT1 FP inh; AID 687036; recombinant His-PRMT1, activity-based probe fluorescence polarization; inhibition, % at 2.79 µM;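 active = mean inhibition across replicates above the hit cutoff derived for the earlier primary screen, cut at about 22% in these data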
# Numbers stand for hits; 0 = inactive; - = no result shown.
SMILES,eLon inh,PAD4 inh,GSTO1 inh,TDP2 absorb,PRMT1 FP inh,PRMT1 inh conf
C[C@@H]1CN([C@H](C)CO)C(=O)c2cc(Br)cnc2O[C@@H]1CN(C)C(=O)NC1CCCC1,0,-,-,0,0,-
COC(=O)C1CN(Cc2ccc(Cl)cc2)CCS(=O)(=O)N1Cc1cn(Cc2ccccc2)nn1 (centres undefined),-,-,-,0,0,-
CCOC(=O)N1C(=O)C[C@](Sc2ccc(OC)cc2)(C(=O)N2CCN(c3ncccn3)CC2)[C@H]1c1ccc(OC)cc1,-,-,-,0,41,33
C=CCn1c(N)c(C(=O)OC(C)CC)c2nc3ccccc3nc21 (centres undefined),0,-,-,0,0,-
Cc1ccccc1C(=O)N1CCC(Oc2cccnc2)CC1,-,-,-,0,0,-
CCn1cc(C(=O)N[C@H](C(=O)NCCO)C(C)C)c(=O)c2cc3c(cc21)OCO3,0,0,0,0,0,-
CC(C)N=C1SC(CC(=O)Nc2ccccc2)C(=O)N1C(C)C (centres undefined),0,0,0,0,61,0
O=C(CCNC(=O)c1ccc([N+](=O)[O-])cc1)Nc1ccc(Cl)c(S(=O)(=O)N2CCOCC2)c1,0,0,-,0,0,-
COC(=O)[C@]12C[C@H](CC(=O)N3CCN(C(=O)c4ccco4)CC3)C(=O)N(Cc3ccco3)C1=C[C@H](C(C)(C)C)O[C@@H]2C,-,-,-,0,0,-
CC(C)(C)c1ccc(C(=O)NCCOc2ccccc2F)cc1,0,0,0,0,0,-
COc1cc(/C=C/C(=O)O)cc(S(=O)(=O)Nc2ccc3nc(C)sc3c2)c1OC,0,0,0,0,25,28
O=C(CCN1C(=O)S/C(=C/c2ccccc2)C1=O)Nc1ccc(O)c(C(=O)O)c1,0,0,0,0,0,-
COc1ccccc1C(=O)Nc1ccc(S(=O)(=O)Nc2nccs2)cc1,0,0,0,0,0,-
O=C(NCCc1c[nH]c2ccccc12)OCc1cn(-c2cccc(C(F)(F)F)c2)nn1,-,-,-,0,0,-
COc1ccc(NCc2cc3ccccc3[nH]c2=O)cc1,0,0,0,0,0,-
Cc1cc(C)nc(SCC(=O)c2ccc(O)c(O)c2)n1,0,0,0,0,48.9,42.5
CC(=NNC(=S)N1CC2CCC(CC2)C1)c1cnccn1,0,-,-,0,25,0
Cc1ccc(-c2cn3c(=S)[nH]nc3s2)cc1,0,0,0,0,26.2,0
O=C(NC1CCCCC1)c1ccc(-c2ccccc2)cc1,0,0,0,0,42,0
COc1cc(/C=C/C=C2/CC/C(=C/C=C/c3ccc(O)c(OC)c3)C2=O)ccc1O,0,-,-,0,53.6,0
CC(C)(C)c1ccc(C(=O)NCc2nnc(SCC(=O)NC3CCCC3)o2)cc1,0,0,0,0,0,-
Nc1cc(N)nc(SCc2ccccc2Cl)n1,0,-,-,0,0,-
CCOC(=O)N1CCN(CCC(=O)c2ccc(Cl)cc2)CC1,0,0,0,0,0,-
Cc1ccc(-c2ccc(/C=C/C(=O)c3ccccc3)o2)cc1,0,0,0,0,31.9,39.4
S=C(Nc1ccccn1)c1ccccn1,0,0,0,0,32,0
SMILES,eLon inh,PAD4 inh,GSTO1 inh,TDP2 absorb,PRMT1 FP inh,PRMT1 inh conf
O=S(=O)(Nc1cc(Sc2ncn[nH]2)c(O)c2ccccc12)c1ccccc1,0,-,-,71,64,111
O=C1c2cccc3cccc(c23)C(=O)N1Cc1ccccn1,0,-,-,0,0,-
C#CCN1CC(N(C)CCOC(=O)CC2C=CCC2)CS1(=O)=O (centres undefined),-,-,-,0,0,-
COC(=O)[C@]12C[C@H](CC(=O)N3CCOCC3)C(=O)N(Cc3ccco3)C1=C[C@H](C(C)(C)C)O[C@@H]2C,-,-,-,0,0,-
CC(C1=CCCCC1)c1cnn(C)c1 (centres undefined),-,-,-,0,0,-
O=C(COC(=O)Cc1ccsc1)Nc1ccc(Cl)cc1F,0,0,-,0,0,-
CCCCCCCCN1C(=O)[C@@H](CC(=O)NCc2ccc(OC)c(OC)c2)C[C@@]2(C(=O)OC)C1=C[C@H](COCc1ccccc1)O[C@@H]2C,-,-,-,0,0,-
CCOc1ccc2nc(SC3CC(=O)N(c4cccc(OC)c4)C3=O)sc2c1 (centres undefined),0,0,0,0,38,26
COc1ccc(-n2c(COc3ccc(C)cc3)nnc2SCC(=O)c2ccc(-c3ccccc3)cc2)cc1,-,-,-,0,0,-
N#C/C(=C\c1ccc2c(c1)OCO2)C(N)=S,0,0,0,0,25,0
CC1=C(C(=O)N(C(C)C)C(C)C)CC(CC(=O)NC2CCCCC2)C(=O)N1CCC1=CCCCC1 (centres undefined),0,-,-,0,0,-
O=C(O)/C=C/C(=O)c1ccc2c(c1)NC(=O)CO2,0,0,0,0,35,47
O=C(CCCSc1ccccc1)Nc1nc(-c2ccco2)c(-c2ccco2)s1,0,0,0,0,44.3,0
C[n+]1c2n(c3ccccc31)N=C(c1ccc(Br)cc1)CS2,0,0,0,0,56.6,0
COCCn1c(=NC(=O)C2COc3ccccc3O2)sc2cc(S(N)(=O)=O)ccc21 (centres undefined),0,0,0,0,0,-
COc1ccc(S(=O)(=O)/N=C2/NC(=O)/C(=C\c3ccco3)S2)cc1,0,0,0,0,30.4,0
COc1cc(/C=C2/CC/C(=C/c3ccc(O)c(OC)c3)C2=O)ccc1O,0,0,0,0,0,-
CCOc1cc(/C=C2\C(=O)N(Cc3ccc(C)cc3)C(C)=C2C(=O)OC)ccc1O,0,0,0,0,41.1,0
Cc1sc2ccccc2[n+]1CCC(C)S(=O)(=O)[O-] (centres undefined),0,0,0,0,36,34
Cc1cc(C)c(NC(=O)CSc2nc3ncc(Br)cc3[nH]2)c(Cl)c1,0,0,0,0,0,-
Brc1ccc2nc(-c3ccco3)c(Cc3ccsc3)n2c1,0,-,-,0,36,34
CCc1cccc(CC)c1NC(=O)c1cccc(NC(=O)c2ccccc2)c1,0,0,0,0,0,-
O=C1/C(=C/c2cccnc2)Sc2ccccc21,0,0,0,0,46,0
NS(=O)(=O)c1ccc(-c2ccc(/C=C3\NC(=S)NC3=O)o2)cc1,0,0,0,0,53,27
Cc1ccc2[nH]c(=O)c(C(c3nnnn3C3CCCC3)N3CCCc4ccccc43)cc2c1 (centres undefined),0,0,0,0,35,0
SMILES,eLon inh,PAD4 inh,GSTO1 inh,TDP2 absorb,PRMT1 FP inh,PRMT1 inh conf
CCOC(=O)[C@@H]1[C@H]2COc3ccc(Br)cc3[C@@H]2N2C(=O)N(c3ccc(C(F)(F)F)cc3)C(=O)[C@]12C,0,0,0,0,0,-
COc1ccccc1NC(=O)CSC1=NC(=O)C(NC(C)=O)C(=O)N1 (centres undefined),0,0,0,0,25,0
O=C(NCCc1ccc(O)c(Br)c1)c1ccc(Br)o1,0,-,-,0,0,-
CC(C)N(CCNS(=O)(=O)c1ccc(Cl)cc1)C(C)C,0,0,0,0,0,-
Cn1cccc1/C=C1\SC(=S)N(NC(=O)c2ccccc2O)C1=O,0,0,0,0,0,-
CCN=C1SC(C(=O)NCCc2ccccc2)CC(=O)N1CC (centres undefined),0,0,0,0,39.0,0
FC(F)(F)c1ccccc1NC(=S)OC1CCC12CCC(c1ccccc1)CC2 (centres undefined),-,-,-,0,0,-
COc1cc2ccccc2cc1C(=O)NNC(=O)c1ccccc1O,0,0,0,0,39.5,0
C=CCc1cccc2cc(C(=O)NNC(=O)c3ccncc3)c(=O)oc12,0,0,0,0,26.5,25.7
